Entries after “also recorded” stand apart in the source; their conditions may differ. Blank lines part the entries; values can stand above or below the molecule they belong to. Where no end group is shown, it is not given here.
How the values were obtained:
SH3 domains of p47^phox = conditions: ref [41], [42]; cited from earlier work
[1] = target: T1, Nox2 oxidase (COS-Nox2 cell lysate) (Homo sapiens, UniProt P14598); experiment: SOD-inhibitable cytochrome c assay, COS-Nox2 cell-free system; assay type: biochemical; conditions: for decrease of O2^•− production: L-NAME 100 μM, rotenone 50 μM, febuxostat 100 nM, n = 3
T1 sequence (P14598 1-390): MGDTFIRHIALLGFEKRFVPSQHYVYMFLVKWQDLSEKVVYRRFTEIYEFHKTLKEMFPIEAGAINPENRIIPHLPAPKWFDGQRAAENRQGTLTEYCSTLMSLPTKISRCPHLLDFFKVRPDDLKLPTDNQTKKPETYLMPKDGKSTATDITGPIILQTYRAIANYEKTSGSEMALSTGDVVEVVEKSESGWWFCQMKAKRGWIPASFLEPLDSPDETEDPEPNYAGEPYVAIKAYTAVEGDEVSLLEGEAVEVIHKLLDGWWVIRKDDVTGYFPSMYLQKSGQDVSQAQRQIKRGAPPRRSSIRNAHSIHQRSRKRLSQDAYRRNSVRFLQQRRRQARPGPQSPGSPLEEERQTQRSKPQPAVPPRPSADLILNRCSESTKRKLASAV

[2] = system: Nox1/NOXO1/NOXA1 (HEK-Nox1 cell-free system); experiment: Cytochrome c assay, HEK-Nox1 cell-free system; assay type: biochemical, human; conditions: 10 μM Nox2ds preincubated with NOXO1; LiDS 130 μM
Outline: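 […] cells were separately transfected with Nox1, NOXO1 or NOXA1. Lysates were spun at 160000 × g for 60 min at 4 °C to give Nox1 membranes and NOXO1 and NOXA1 cytosols. NOXO1 was preincubated with vehicle or 10 μM peptide for 10 min, then Nox1 membrane and NOXA1 added in turn. LiDS (130 μM) was followed by 180 μM NADPH. Output was the initial linear rate of SOD-inhibitable cytochrome c reduction, nmol/min/10^7 cell equivalents.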

[3] = system: Nox1 oxidase (COS-Nox1/NOXO1/NOXA1 cells); experiment: L-012 chemiluminescence, intact COS-Nox1/NOXO1/NOXA1 cells; assay type: cell-based, human; conditions: n = 3; for L-012 chemiluminescence: untreated 52977±1921
COS-22 cells = experiment: L-012 chemiluminescence, intact COS-22 cells; assay type: cell-based; conditions: n = 3, untreated 8734±158
[4] = system: HEK-Nox1/NOXO1/NOXA1 cells; experiment: L-012 chemiluminescence, intact HEK-Nox1/NOXO1/NOXA1 cells; assay type: cell-based, human; conditions: PMA 1 μM
HEK 298 cells = experiment: L-012 chemiluminescence, non-transfected HEK 298 cells; assay type: cell-based; conditions: PMA 1 μM; n = 4; unstimulated 755±65.3
[5] = system: Nox4 DH domain (GST-fused); experiment: Fluorescence polarization competition with FITC-Nox4 B-loop; assay type: binding; conditions: for competition with Nox4 B-loop for Nox4 DH domain: fluorescence polarization
Nox4 (COS-Nox4 cells) [6] = conditions: DPI 5 μM; untreated COS-Nox4 4818±19, COS-22 2577±6.5
Nox4 (COS-Nox4 cells) [7] = experiment: cells; conditions: Homo sapiens, read-out: inhibition of Nox4-dependent activity
[8] = system: nitric oxide synthase (NOS); conditions: ref [41], [47]; cited from earlier work
xanthine oxidase [9] = conditions: ref [41], [47]; cited from earlier work
[10] = system: NADH dehydrogenase (mitochondrial complex I); conditions: ref [41], [47]; cited from earlier work
xanthine oxidase [11] = experiment: Xanthine/xanthine oxidase O2^•− generating system, EPR; assay type: biochemical
[12] = target: T2, Nox4 dehydrogenase domain (amino acids 304 – 578) recombinant protein fused to GST (human, UniProt Q9NPH5 304-578); experiment: fluorescence polarisation
T2 sequence (looked up): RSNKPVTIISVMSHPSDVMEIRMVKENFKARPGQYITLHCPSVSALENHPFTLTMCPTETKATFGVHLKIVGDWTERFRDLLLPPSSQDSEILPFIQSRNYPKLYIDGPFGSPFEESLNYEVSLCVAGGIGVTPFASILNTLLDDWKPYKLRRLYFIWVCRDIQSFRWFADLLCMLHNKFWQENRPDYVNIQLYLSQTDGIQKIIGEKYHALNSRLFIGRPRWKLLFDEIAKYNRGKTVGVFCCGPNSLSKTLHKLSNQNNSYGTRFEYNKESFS

Molecule: PR-39
SH3 binding and association of p47^phox with Nox2 (SH3 domains of p47^phox): binds to the SH3 domains of p47^phox, was shown to prevent association of p47^phox with Nox2

Molecule: CCCCCCCCCCCCOS(=O)(=O)[O-].[Li+] [LiDS, lithium dodecyl sulfate]
O2^•− production ([1]; LiDS 130 μM, NADPH 180 μM, vehicle 0.40±0.1, p < 0.05): 1.33±0.1 nmol O2^•−/min/10^7 COS-Nox2 lysate-cell equivalents | effect on O2^•− production in HEK-Nox1 cell-free system [2]: significantly increased O2^•− production

Molecule: Cc1nc(-c2ccc(OCC(C)C)c(C#N)c2)sc1C(=O)O [febuxostat, Febuxostat]
decrease of O2^•− production [1]: did not decrease O2^•− production significantly

Molecule: CCCCCCCCCCCCCC(=O)O[C@@H]1[C@@H](C)[C@@]2(O)[C@@H](C=C(CO)C[C@]3(O)C(=O)C(C)=C[C@@H]23)[C@@H]2C(C)(C)[C@]12OC(C)=O [PMA, phorbol myristate acetate]
L-012 chemiluminescence ([3]; PMA 1 μM): 56537±2741 RLUs | effect on chemiluminescent signal / O2^•− ([3]; SOD 150 U/ml, PMA 1 μM): did not stimulate O2^•− | L-012 chemiluminescence (COS-22 cells; PMA 1 μM): 5903±541 RLUs | stimulation of O2^•− ([4]; n = 4, p < 0.05): significantly stimulated O2^•− | L-012 chemiluminescence ([4]; n = 4, unstimulated 8560±337, p < 0.05): 12946±199 RLUs | L-012 chemiluminescence (HEK 298 cells): 912±40.5 RLUs

Molecule: Nox4 B-loop: unlabeled Nox4 B-loop peptide (amino acids 77 – 106) (RTLLAYLRGSQKVPSRRTRRLLDKSRTFHI)
competition with Nox4 B-loop for Nox4 DH domain [5]: effectively competed off the FITC-Nox4 B-loop in the low micromolar range; also recorded: quite effectively, in the low micromolar range

Molecule: C=C(C)[C@H]1Cc2c(ccc3c2O[C@@H]2COc4cc(OC)c(OC)cc4[C@@H]2C3=O)O1 [rotenone]
decrease of O2^•− production [1]: did not decrease O2^•− production significantly

Molecule: c1ccc2c(c1)[I+]c1ccccc1-2 [DPI, diphenyleneiodonium chloride]
H2O2-generating activity, Amplex Red fluorescence (Nox4 (COS-Nox4 cells) [6]): 2977±227 RFU | inhibition at 5 µM (Nox4 (COS-Nox4 cells) [7]): 82% | inhibition [8]: inhibits a multitude of flavin-containing enzymes including nitric oxide synthase (NOS) | inhibition (xanthine oxidase [9]): inhibits a multitude of flavin-containing enzymes including nitric oxide synthase (NOS), xanthine oxidase | inhibition [10]: inhibits a multitude of flavin-containing enzymes including nitric oxide synthase (NOS), xanthine oxidase, and NADH dehydrogenase (mitochondrial complex I)

inhibition of O2^•− production ([1]; 0.1–10 μM, 5 min preincubation, LiDS 130 μM, NADPH 180 μM, 7–16 experiments): did not inhibit Nox2-oxidase | CM^• radical intensity (xanthine oxidase [11]; 10 μM peptide + X/XO, 10 min, XO/X control 100±2.4, mean ± SEM of 6 experiments): 92.4±1.8% | effect on XO-generated O2^•− (xanthine oxidase [11]; 10 μM, 10 min preincubation): did not alter XO-generated O2^•−
Molecule: [NH3]-C-L-R-V-T-R-Q-S-R-[CONH2] [scrmb Nox2ds]
competition with Nox4 B-loop ([5]; at concentrations below 0.1 mM): not effective | competition with Nox4 B-loop for Nox4 DH domain [5]: equal and poor competition with the Nox4 B-loop for binding to the Nox4 DH domain (millimolar concentrations)

Molecule: COC(=O)[C@@H](N)CCCNC(N)=N[N+](=O)[O-] [L-NAME, Nω-Nitro-L-arginine methyl ester]
decrease of O2^•− production [1]: did not decrease O2^•− production significantly

radical intensity (xanthine oxidase [11]; XO + X in presence of 100 U/ml SOD, 6 experiments): 15.7±0.3%
Molecule: superoxide dismutase [SOD]
effect on chemiluminescent signal / O2^•− ([3]; SOD 150 U/ml, PMA 1 μM): abolished the chemiluminescent signal | L-012 chemiluminescence ([3]; SOD 150 U/ml): 177±9 RLUs | L-012 chemiluminescence (COS-22 cells; SOD 150 U/ml): 108±16 RLUs

LogEC50 [12]: 3 nM
Molecule: RTLLAYLRGSQKVPSRRTRRLLDKSRTFHI (peptide, UniProt Q9NPH5-1 77-106, looked up) [unlabeled Nox4 B-loop peptide (amino acids 77 – 106)]

LogEC50 [12]: 5.5 nM
Molecule: CSTRVRRQL-NH2 [Nox2ds]
